Laboratory results from ChEMBL document CHEMBL3351848, “Novel insights into structure and function of factor XIIIa-inhibitor tridegin” (J Med Chem, 2014).
Calls of active or inactive are those of the source. The rule behind the calls is not given here. Residues, ends and D or L forms follow the SMILES beside them.

Experiments:
[1] = molecular target: T1, Protein-glutamine gamma-glutamyltransferase (Homo sapiens) (UniProt P21980); experiment: Inhibition of human TGase-2 using fluorogenic FRET substrate at 10 uM
T1 sequence (whole entry): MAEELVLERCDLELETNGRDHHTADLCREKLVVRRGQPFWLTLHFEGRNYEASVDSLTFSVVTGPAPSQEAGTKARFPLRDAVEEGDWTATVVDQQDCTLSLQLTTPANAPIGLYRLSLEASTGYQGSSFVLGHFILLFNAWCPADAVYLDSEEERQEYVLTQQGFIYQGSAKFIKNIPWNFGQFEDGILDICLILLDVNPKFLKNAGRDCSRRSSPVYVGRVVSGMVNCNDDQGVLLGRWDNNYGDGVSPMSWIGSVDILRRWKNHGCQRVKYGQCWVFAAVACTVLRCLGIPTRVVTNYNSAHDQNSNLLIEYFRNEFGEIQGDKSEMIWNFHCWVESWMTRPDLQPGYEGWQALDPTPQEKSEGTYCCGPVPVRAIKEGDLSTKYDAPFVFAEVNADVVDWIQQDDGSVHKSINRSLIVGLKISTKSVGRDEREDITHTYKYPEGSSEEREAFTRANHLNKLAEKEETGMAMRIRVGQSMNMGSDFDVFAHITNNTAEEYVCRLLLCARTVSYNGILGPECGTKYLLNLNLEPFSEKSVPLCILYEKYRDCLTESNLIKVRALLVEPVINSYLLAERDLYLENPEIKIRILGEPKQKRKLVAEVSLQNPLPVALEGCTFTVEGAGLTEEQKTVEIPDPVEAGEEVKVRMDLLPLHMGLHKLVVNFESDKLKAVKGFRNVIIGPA

[2] = molecular target: T2, Coagulation factor XIII B chain (Homo sapiens) (UniProt P05160); experiment: Binding affinity to nonactivated recombinant F13B subunit (unknown origin) by microscale thermophoresis method
T2 sequence (whole entry): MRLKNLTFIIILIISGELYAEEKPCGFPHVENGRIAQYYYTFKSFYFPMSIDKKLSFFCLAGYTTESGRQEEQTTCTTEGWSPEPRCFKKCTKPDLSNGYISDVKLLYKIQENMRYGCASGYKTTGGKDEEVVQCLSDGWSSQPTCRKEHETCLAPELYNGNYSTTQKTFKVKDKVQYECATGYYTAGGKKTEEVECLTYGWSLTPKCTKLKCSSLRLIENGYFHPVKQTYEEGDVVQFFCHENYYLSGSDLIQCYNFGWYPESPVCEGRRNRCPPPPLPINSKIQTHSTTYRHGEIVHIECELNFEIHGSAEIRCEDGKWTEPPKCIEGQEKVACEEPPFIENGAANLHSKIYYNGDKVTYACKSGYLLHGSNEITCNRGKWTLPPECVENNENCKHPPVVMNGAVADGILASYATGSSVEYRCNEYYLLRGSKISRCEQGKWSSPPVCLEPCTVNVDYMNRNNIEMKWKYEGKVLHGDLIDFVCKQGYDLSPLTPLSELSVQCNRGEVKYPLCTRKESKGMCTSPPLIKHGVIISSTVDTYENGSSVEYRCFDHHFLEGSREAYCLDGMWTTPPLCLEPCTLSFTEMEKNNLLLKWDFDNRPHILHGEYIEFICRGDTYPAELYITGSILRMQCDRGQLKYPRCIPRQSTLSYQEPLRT
Method in brief: (§1)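 Carboxyfluorescein-labeled peptide (2 μM solution, before mixing) in 50 mM Tris-HCl pH 7.5, 0.9% w/v NaCl, with Tween-20 to 0.1% final. Mixed with an equal volume of protein (FXIIIa, FXIII-A or FXIII-B) in the same buffer, 15 concentrations spanning 3.1 μM to 0.1 nM. After 20 min incubation, the mixture was loaded into glass capillaries and thermophoresis read three times per capillary.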

[3] = molecular target: T3, Coagulation factor XIII A chain (Homo sapiens, UniProt P00488); experiment: Inhibition of recombinant F13a (unknown origin) using H-Tyr-Glu(pNA)-Val-Lys-Val-Ile-Gly-NH2 as substrate by chromogenic assay
T3 sequence (P00488 whole entry): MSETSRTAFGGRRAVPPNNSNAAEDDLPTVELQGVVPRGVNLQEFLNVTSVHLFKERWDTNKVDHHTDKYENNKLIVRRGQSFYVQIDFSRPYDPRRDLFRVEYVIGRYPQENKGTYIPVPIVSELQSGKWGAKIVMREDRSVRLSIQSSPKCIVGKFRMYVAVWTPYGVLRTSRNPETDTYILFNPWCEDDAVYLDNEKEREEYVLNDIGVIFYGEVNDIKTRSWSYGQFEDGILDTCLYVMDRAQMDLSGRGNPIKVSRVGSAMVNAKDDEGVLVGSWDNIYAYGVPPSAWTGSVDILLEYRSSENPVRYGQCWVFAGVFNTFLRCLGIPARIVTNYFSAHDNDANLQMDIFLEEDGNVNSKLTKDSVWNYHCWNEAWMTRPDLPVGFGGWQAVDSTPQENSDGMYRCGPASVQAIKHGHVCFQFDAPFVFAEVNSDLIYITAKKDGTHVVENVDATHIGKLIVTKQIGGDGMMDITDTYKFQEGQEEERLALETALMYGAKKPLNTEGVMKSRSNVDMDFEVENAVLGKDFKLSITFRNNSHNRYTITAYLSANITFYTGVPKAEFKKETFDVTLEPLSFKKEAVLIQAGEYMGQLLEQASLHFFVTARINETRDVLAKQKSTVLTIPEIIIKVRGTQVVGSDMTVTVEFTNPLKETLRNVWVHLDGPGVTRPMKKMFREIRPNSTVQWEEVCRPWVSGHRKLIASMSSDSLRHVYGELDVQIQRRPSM

[4] = molecular target: T4, Coagulation factor XIII A chain (Homo sapiens) (UniProt P00488); experiment: Binding affinity to nonactivated recombinant F13A subunit (unknown origin) by microscale thermophoresis method; method in brief: as §1
T4 sequence (whole entry): T3 sequence (P00488 whole entry)

| inhibition [1] [%] | Activity [2] | IC50 [3] [nM] | Activity [4] | Compound |
| --- | --- | --- | --- | --- |
| < 10 | inactive | 2200 | inactive | CC[C@H](C)[C@H](NC(=O)[C@H](CC(=O)O)NC(=O)[C@H](CC(=O)O)NC(=O)[C@H](CCSC)NC(=O)[C@@H]1CCCN1C(=O)[C@H](CCCCN)NC(=O)[C@@H](NC(=O)[C@H](CC(C)C)NC(=O)[C@H](CCC(=O)O)NC(=O)[C@H](CO)NC(=O)[C@H](CCCNC(=N)N)NC(=O)[C@@H]1CCCN1C(=O)[C@@H](N)CCCNC(=N)N)[C@@H](C)CC)C(=O)N[C@@H](Cc1ccc(O)cc1)C(=O)N[C@@H](CCC(N)=O)C(=O)N[C@@H](CCCNC(=N)N)C(=O)N1CCC[C@H]1C(=O)N[C@H](C(=O)N[C@@H](CCC(=O)O)C(=O)N[C@@H](Cc1ccccc1)C(=O)N1CCC[C@H]1C(=O)N[C@@H](CC(N)=O)C(=O)N[C@@H](CC(C)C)C(=O)N1CCC[C@H]1C(=O)N[C@@H](CC(C)C)C(=O)N[C@@H](CCCCN)C(=O)N1CCC[C@H]1C(=O)N[C@@H](CCCNC(=N)N)C(=O)N[C@@H](CCC(=O)O)C(=O)O)C(C)C (H-RPRSELIKPMDDIYQRPVEFPNLPLKPRE-OH) |
| – | – | 1900 | – | CC[C@H](C)[C@H](NC(=O)[C@H](CC(=O)O)NC(=O)[C@H](CC(=O)O)NC(=O)[C@H](CCSC)NC(=O)[C@@H]1CCCN1C(=O)[C@H](CCCCN)NC(=O)[C@@H](NC(=O)[C@H](CC(C)C)NC(=O)[C@H](CCC(=O)O)NC(=O)[C@@H](N)CO)[C@@H](C)CC)C(=O)N[C@@H](Cc1ccc(O)cc1)C(=O)N[C@@H](CCC(N)=O)C(=O)N[C@@H](CCCNC(=N)N)C(=O)N1CCC[C@H]1C(=O)N[C@H](C(=O)N[C@@H](CCC(=O)O)C(=O)N[C@@H](Cc1ccccc1)C(=O)N1CCC[C@H]1C(=O)N[C@@H](CC(N)=O)C(=O)N[C@@H](CC(C)C)C(=O)N1CCC[C@H]1C(=O)N[C@@H](CC(C)C)C(=O)O)C(C)C (H-SELIKPMDDIYQRPVEFPNLPL-OH) |
| – | inactive | 1700 | inactive | CC[C@H](C)[C@H](NC(=O)[C@H](CC(=O)O)NC(=O)[C@H](CC(=O)O)NC(=O)[C@H](CCSC)NC(=O)[C@@H]1CCCN1C(=O)[C@H](CCCCN)NC(=O)[C@@H](NC(=O)[C@H](CC(C)C)NC(=O)[C@H](CCC(=O)O)NC(=O)[C@H](CO)NC(=O)[C@H](CCCNC(=N)N)NC(=O)[C@@H]1CCCN1C(=O)[C@H](CCCNC(=N)N)NC(=O)[C@H](CS)NC(=O)[C@H](CCC(N)=O)NC(=O)[C@@H]1CCCN1C(=O)[C@@H](NC(=O)[C@H](Cc1ccccc1)NC(=O)[C@H](C)N)[C@@H](C)CC)[C@@H](C)CC)C(=O)N[C@@H](Cc1ccc(O)cc1)C(=O)N[C@@H](CCC(N)=O)C(=O)N[C@@H](CCCNC(=N)N)C(=O)N1CCC[C@H]1C(=O)N[C@H](C(=O)N[C@@H](CCC(=O)O)C(=O)N[C@@H](Cc1ccccc1)C(=O)N1CCC[C@H]1C(=O)N[C@@H](CC(N)=O)C(=O)N[C@@H](CC(C)C)C(=O)N1CCC[C@H]1C(=O)N[C@@H](CC(C)C)C(=O)N[C@@H](CCCCN)C(=O)N1CCC[C@H]1C(=O)N[C@@H](CCCNC(=N)N)C(=O)N[C@@H](CCC(=O)O)C(=O)O)C(C)C (H-AFIPQCRPRSELIKPMDDIYQRPVEFPNLPLKPRE-OH) |
